ChEMBL document CHEMBL1152267, “Peptides based on CcdB protein as novel inhibitors of bacterial topoisomerases” (Bioorg Med Chem Lett, 2008)
Calls of active or inactive are those of the source. The rule behind the calls is not given here.

Key:
Escherichia coli [1] = test: Inhibition of Escherichia coli topoisomerase 4 assessed as DNA relaxation activity
Procedure, shortened: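 ATP-dependent relaxation assay. Topo IV at 5 nM with supercoiled DNA (400 ng) at 37 °C, with peptide titrated at fixed enzyme and DNA. Value is IC100, the minimum concentration completely inhibiting relaxation.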

Escherichia coli [2] = test: Inhibition of Escherichia coli DNA-gyrase assessed as DNA supercoiling activity
Procedure, shortened: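 Peptide titrated into a fixed amount of enzyme and DNA. Gyrase at 3.4 nM with relaxed DNA substrate (500 ng), 37 °C for 1 h, which fully negatively supercoils the substrate without inhibitor. Value is IC100, the lowest peptide concentration giving complete inhibition of supercoiling.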

Work on CC[C@H](C)[C@H](NC(=O)CNC(=O)[C@H](Cc1c[nH]c2ccccc12)NC(=O)[C@H](Cc1ccccc1)NC(=O)[C@H](CCSC)NC(=O)[C@H](CC(C)C)NC(=O)[C@H](CC(N)=O)NC(=O)[C@@H](NC(=O)[C@H](C)NC(=O)[C@H](CC(N)=O)NC(=O)[C@H](CCCCN)NC(=O)[C@@H](NC(=O)[C@H](CC(=O)O)NC(=O)[C@H](CC(N)=O)NC(=O)[C@H](CCC(=O)O)NC(=O)[C@H](CCCNC(=N)N)NC(=O)[C@H](Cc1cnc[nH]1)NC(=O)[C@@H](N)CO)[C@@H](C)CC)[C@@H](C)CC)C(=O)O yielded an IC100 (Escherichia coli [1]) of 15 µM and an IC100 (Escherichia coli [2]) of 60 µM.
In the case of CC[C@H](C)[C@H](NC(=O)CNC(=O)[C@H](Cc1c[nH]c2ccccc12)NC(=O)[C@H](Cc1ccccc1)NC(=O)[C@H](CCSC)NC(=O)[C@H](CC(C)C)NC(=O)[C@H](CC(N)=O)NC(=O)[C@@H](NC(=O)[C@H](C)NC(=O)[C@H](CC(N)=O)NC(=O)[C@H](CCCCN)NC(=O)[C@@H](NC(=O)[C@H](CC(=O)O)NC(=O)[C@H](CC(N)=O)NC(=O)[C@H](CCC(=O)O)NC(=O)[C@H](CCCNC(=N)N)NC(=O)[C@H](Cc1cnc[nH]1)NC(=O)[C@H](CO)NC(=O)[C@H](CC(C)C)NC(=O)[C@H](CC(=O)O)NC(=O)[C@H](C)NC(=O)[C@@H](NC(=O)[C@H](CCC(=O)O)NC(=O)[C@H](CCC(=O)O)NC(=O)CNC(=O)[C@@H](NC(=O)[C@@H](NC(=O)[C@H](CO)NC(=O)[C@@H](NC(=O)[C@@H]1CCCN1C(=O)[C@@H](NC(=O)[C@H](CO)NC(=O)[C@H](C)NC(=O)[C@@H](N)CCSC)C(C)C)C(C)C)C(C)C)[C@@H](C)CC)C(C)C)[C@@H](C)CC)[C@@H](C)CC)C(=O)O, the Activity (Escherichia coli [1]) is reported as “inactive” and the Activity (Escherichia coli [2]) is reported as “inactive”.
With CC[C@H](C)[C@H](NC(=O)[C@H](CCC(=O)O)NC(=O)[C@H](Cc1c[nH]c2ccccc12)NC(=O)[C@H](Cc1ccccc1)NC(=O)[C@H](CCSC)NC(=O)[C@H](CC(C)C)NC(=O)[C@H](CC(N)=O)NC(=O)[C@@H](NC(=O)[C@H](C)NC(=O)[C@H](CC(N)=O)NC(=O)[C@H](CCCCN)NC(=O)[C@@H](NC(=O)[C@H](CC(=O)O)NC(=O)[C@H](CC(N)=O)NC(=O)[C@H](CCC(=O)O)NC(=O)[C@H](CCCNC(=N)N)NC(=O)[C@H](Cc1cnc[nH]1)NC(=O)[C@H](CO)NC(=O)CCCCCNC(=O)[C@H](CC(C)C)NC(=O)[C@H](CCC(=O)O)NC(=O)[C@H](CCCNC(=N)N)NC(=O)[C@H](CO)NC(=O)[C@@H](NC(=O)[C@H](CCCCN)NC(=O)[C@H](CC(=O)O)NC(=O)[C@H](CO)NC(=O)[C@H](CC(C)C)NC(=O)[C@H](CC(C)C)NC(=O)[C@H](CCCNC(=N)N)NC(=O)CCCCCNC(=O)[C@H](CCCCN)NC(=O)[C@H](Cc1ccc(O)cc1)NC(=O)[C@@H](NC(=O)[C@H](Cc1ccc(O)cc1)NC(=O)[C@@H](NC(=O)[C@H](CCCCN)NC(=O)[C@H](Cc1ccccc1)NC(=O)[C@H](CCC(N)=O)NC(=O)[C@@H](N)CCSC)C(C)C)[C@@H](C)O)C(C)C)[C@@H](C)CC)[C@@H](C)CC)C(=O)O the IC100 (Escherichia coli [1]) was 5 µM and the Activity (Escherichia coli [2]) was “inactive”.
CC[C@H](C)[C@H](NC(=O)CNC(=O)[C@H](Cc1c[nH]c2ccccc12)NC(=O)[C@H](Cc1ccccc1)NC(=O)[C@H](CCSC)NC(=O)[C@H](CC(C)C)NC(=O)[C@H](CC(N)=O)NC(=O)[C@@H](NC(=O)[C@H](C)NC(=O)[C@H](CC(N)=O)NC(=O)[C@H](CCCCN)NC(=O)[C@@H](NC(=O)[C@H](CC(=O)O)NC(=O)[C@H](CC(N)=O)NC(=O)[C@H](CCC(=O)O)NC(=O)[C@H](CCCNC(=N)N)NC(=O)[C@H](Cc1cnc[nH]1)NC(=O)[C@H](CO)NC(=O)CCCCCNC(=O)[C@H](CC(C)C)NC(=O)[C@H](CCC(=O)O)NC(=O)[C@H](CCCNC(=N)N)NC(=O)[C@H](CO)NC(=O)[C@@H](NC(=O)[C@H](CCCCN)NC(=O)[C@H](CC(=O)O)NC(=O)[C@H](CO)NC(=O)[C@H](CC(C)C)NC(=O)[C@H](CC(C)C)NC(=O)[C@H](CCCNC(=N)N)NC(=O)CCCCCNC(=O)[C@H](CCCCN)NC(=O)[C@H](Cc1ccc(O)cc1)NC(=O)[C@@H](NC(=O)[C@H](Cc1ccc(O)cc1)NC(=O)[C@@H](NC(=O)[C@H](CCCCN)NC(=O)[C@H](Cc1ccccc1)NC(=O)[C@H](CCC(N)=O)NC(=O)[C@@H](N)CCSC)C(C)C)[C@@H](C)O)C(C)C)[C@@H](C)CC)[C@@H](C)CC)C(=O)O showed an IC100 (Escherichia coli [1]) of 5 µM and an IC100 (Escherichia coli [2]) of 10 µM.
CC[C@H](C)[C@H](NC(=O)CNC(=O)[C@H](Cc1c[nH]c2ccccc12)NC(=O)[C@H](Cc1ccccc1)NC(=O)[C@H](CCSC)NC(=O)[C@H](CC(C)C)NC(=O)[C@H](CC(N)=O)NC(=O)[C@@H](NC(=O)[C@H](C)NC(=O)[C@H](CC(N)=O)NC(=O)[C@H](CCCCN)NC(=O)[C@@H](NC(=O)[C@H](CC(=O)O)NC(=O)[C@H](CC(N)=O)NC(=O)[C@H](CCC(=O)O)NC(=O)[C@H](CCCNC(=N)N)NC(=O)[C@H](Cc1cnc[nH]1)NC(=O)[C@H](CO)NC(=O)CCCCCNC(=O)[C@H](CCCCN)NC(=O)[C@H](Cc1ccc(O)cc1)NC(=O)[C@@H](NC(=O)[C@H](Cc1ccc(O)cc1)NC(=O)[C@@H](NC(=O)[C@H](CCCCN)NC(=O)[C@H](Cc1ccccc1)NC(=O)[C@H](CCC(N)=O)NC(=O)[C@@H](N)CCSC)C(C)C)[C@@H](C)O)[C@@H](C)CC)[C@@H](C)CC)C(=O)O gave an IC100 (Escherichia coli [1]) of 15 µM and an IC100 (Escherichia coli [2]) of 40 µM.
